ChEMBL document CHEMBL1129431, “Derivatives of (R)- and (S)-5-fluoro-8-hydroxy-2-(dipropylamino)tetralin: synthesis and interactions with 5-HT1A receptors” (J Med Chem, 1996)
“And” between values parts separate entries of the source, which are not always exact repeats. Equal values may be shown once.

Experiments:
[1] = molecular target: T1, 5-hydroxytryptamine receptor 1A (Rattus norvegicus, UniProt P19327); assay: Binding affinity against rat hippocampal 5-hydroxytryptamine 1A (5-HT1A) receptor determined using [3H]8-OH-DPAT as radioligand; assay type: tissue-based, Hippocampus
T1 sequence (P19327 whole entry): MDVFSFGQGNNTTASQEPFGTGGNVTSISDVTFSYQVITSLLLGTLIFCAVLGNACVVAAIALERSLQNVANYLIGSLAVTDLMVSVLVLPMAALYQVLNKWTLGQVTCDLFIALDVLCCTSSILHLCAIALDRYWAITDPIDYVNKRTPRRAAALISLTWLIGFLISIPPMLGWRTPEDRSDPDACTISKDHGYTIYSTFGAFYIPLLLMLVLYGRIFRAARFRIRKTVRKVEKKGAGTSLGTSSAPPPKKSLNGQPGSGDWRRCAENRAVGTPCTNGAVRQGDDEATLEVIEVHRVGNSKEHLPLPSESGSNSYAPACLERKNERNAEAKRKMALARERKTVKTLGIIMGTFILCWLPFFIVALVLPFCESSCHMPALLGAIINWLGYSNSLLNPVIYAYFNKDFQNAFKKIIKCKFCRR

[2] = molecular target: T2, 5-hydroxytryptamine receptor 1A (Rattus norvegicus) (UniProt P19327); assay: Effect on 5-hydroxytryptamine 1A receptor mediated inhibition of VIP-stimulated cAMP production at dose of 1 uM; assay type: functional; settings: values are per cent of control
T2 sequence (whole entry): T1 sequence (P19327 whole entry)
How it was run: (§1)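 GH4ZD10 cells expressing rat 5-HT1A receptors were detached with EBSS plus 1 mM EDTA and resuspended to ~1×10^7 cells/mL in Ham's F10 with 0.01% ascorbic acid and 0.1 mM IBMX. After 1 h preincubation at 37 °C they were diluted to 0.8-1.5×10^6 cells/mL, then incubated 20 min at 37 °C with VIP (39 nM final) plus compound, alone or with 5-HT, in duplicate. The reaction was stopped by boiling. cAMP was measured in triplicate by protein-binding assay and expressed as % of the VIP-stimulated response.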

[3] = molecular target: T2, 5-hydroxytryptamine receptor 1A (Rattus norvegicus); assay: Effect against 5-hydroxytryptamine 1A receptor mediated inhibition of VIP-stimulated cAMP production at 0.1 uM dose; assay type: functional; settings: values are per cent of control; how it was run: as §1
[4] = molecular target: T2, 5-hydroxytryptamine receptor 1A (Rattus norvegicus); assay: Effect on 5-hydroxytryptamine 1A receptor mediated inhibition of VIP-stimulated cAMP production at dose of 10 uM; assay type: functional; settings: values are per cent of control; how it was run: as §1
[5] = molecular target: T2, 5-hydroxytryptamine receptor 1A (Rattus norvegicus); assay: Effect on 5-hydroxytryptamine 1A receptor mediated inhibition of VIP-stimulated cAMP production at dose of 0.1 uM + 1 uM 5-HT.; assay type: functional; settings: values are per cent of control; how it was run: as §1
[6] = molecular target: T2, 5-hydroxytryptamine receptor 1A (Rattus norvegicus); assay: Effect on 5-hydroxytryptamine 1A receptor mediated inhibition of VIP-stimulated cAMP production at dose of 1 uM+ 50 uM 5-HT.; assay type: functional; settings: values are per cent of control
How it was run: (§2)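 GH4ZD10 cells expressing rat 5-HT1A receptors, detached with EDTA-supplemented Ca/Mg-free EBSS and resuspended in Ham's F10 with 0.01% ascorbic acid and 0.1 mM IBMX. Preincubated 1 h at 37 °C, then 0.8-1.5×10^6 cells/mL incubated 20 min at 37 °C with VIP (39 nM final) plus compounds. Duplicate samples stopped by boiling. cAMP measured in triplicate by protein-binding assay. Results are given as % of the VIP-stimulated response.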

[7] = molecular target: T2, 5-hydroxytryptamine receptor 1A (Rattus norvegicus); settings: 0.1 uM
[8] = molecular target: T2, 5-hydroxytryptamine receptor 1A (Rattus norvegicus); assay: Effect on 5-hydroxytryptamine 1A receptor mediated inhibition of VIP-stimulated cAMP production at dose of 30 uM; assay type: functional; settings: values are per cent of control; how it was run: as §1
[9] = molecular target: T2, 5-hydroxytryptamine receptor 1A (Rattus norvegicus); settings: 1 uM
[10] = molecular target: T2, 5-hydroxytryptamine receptor 1A (Rattus norvegicus); settings: 1 uM; remark: listed apart in the source
[11] = molecular target: T2, 5-hydroxytryptamine receptor 1A (Rattus norvegicus); assay: Effect on 5-hydroxytryptamine 1A receptor mediated inhibition of VIP-stimulated cAMP production at dose of 0.05 uM; assay type: functional; settings: values are per cent of control; how it was run: as §2
[12] = molecular target: T2, 5-hydroxytryptamine receptor 1A (Rattus norvegicus); assay: Effect on 5-hydroxytryptamine 1A receptor mediated inhibition of VIP-stimulated cAMP production at dose of 50 uM; assay type: functional; settings: values are per cent of control; how it was run: as §2
[13] = molecular target: T2, 5-hydroxytryptamine receptor 1A (Rattus norvegicus); assay: Effect on 5-hydroxytryptamine 1A receptor mediated inhibition of VIP-stimulated cAMP production at dose of 0.1 uM + 10 uM 5-HT.; assay type: functional; settings: values are per cent of control; how it was run: as §1
[14] = molecular target: T2, 5-hydroxytryptamine receptor 1A (Rattus norvegicus); assay: Effect on 5-hydroxytryptamine 1A receptor mediated inhibition of VIP-stimulated cAMP production at dose of 1 uM+ 10 uM 5-HT.; assay type: functional; settings: values are per cent of control; how it was run: as §1
[15] = molecular target: T2, 5-hydroxytryptamine receptor 1A (Rattus norvegicus); settings: 0.05 uM
[16] = molecular target: T2, 5-hydroxytryptamine receptor 1A (Rattus norvegicus); assay: Effect on 5-hydroxytryptamine 1A receptor mediated inhibition of VIP-stimulated cAMP production at dose of 1 uM+ 1 uM 5-HT.; assay type: functional; settings: values are per cent of control; how it was run: as §2

Compound	Ki [1]	response, % of control [2]	response, % of control [3]	response, % of control [4]	response, % of control [5]	also measured
CCCN(CCC)[C@H]1CCc2c(F)ccc(C(C)=O)c2C1 [listing 1 of 2 here]	13.6 nM	–	–	–	–	–
CCCN(CCC)[C@@H]1CCc2cccc(-c3cccs3)c2C1	8.4 nM	–	–	–	–	–
CCCN(CCC)[C@H]1CCc2cccc(S(=O)(=O)C(F)(F)F)c2C1	9.5 nM	–	–	–	–	–
CCCN(CCC)[C@H]1CCc2c(F)ccc(C(C)=O)c2C1 [listing 2 of 2 here]	–	98%	90%	97%	57%	–
CCCN(CCC)[C@@H]1CCc2c(F)ccc(C(C)=O)c2C1 [listing 1 of 2 here]	6.9 nM	–	–	–	–	–
CCCN(CCC)[C@@H]1CCc2c(F)ccc(C(C)=O)c2C1 [listing 2 of 2 here]	–	–	99%	61%	60%	response, % of control [6]: 63%; response, % of control [7]: 95%; response, % of control [8]: 62%; response, % of control [9]: 63%
CCCN(CCC)[C@H]1CCc2c(F)ccc(O)c2C1	24.8 nM	–	94%	100%	57%	response, % of control [10]: 100%
CCCN(CCC)[C@@H]1CCc2cccc(O)c2C1	–	45%	53%	47%	43%	–
CCCN(CCC)[C@@H]1CCc2c(F)ccc(OS(=O)(=O)C(F)(F)F)c2C1	18.5 nM	–	–	–	–	–
CCCN(CCC)[C@@H]1CCc2cccc(-c3ccco3)c2C1	9.3 nM	–	–	–	–	–
CCCN(CCCCN1C(=O)CC2(CCCC2)CC1=O)[C@@H]1CCc2c(F)ccc(OS(=O)(=O)C(F)(F)F)c2C1	0.9 nM	73%	–	–	68%	response, % of control [6]: 51%; response, % of control [11]: 98%
CCCN(CCC)[C@H]1CCc2c(F)cccc2C1 [listing 1 of 2 here]	250 nM	–	–	–	–	–
CCCN(CCCCN1C(=O)CC2(CCCC2)CC1=O)[C@H]1CCc2c(F)ccc(OS(=O)(=O)C(F)(F)F)c2C1	177 nM	90%	–	–	68%	response, % of control [11]: 98%; response, % of control [12]: 65%
CCCN(CCC)[C@H]1CCc2c(F)cccc2C1 [listing 2 of 2 here]	250 nM	–	–	–	–	–
CCCN(CCC)[C@@H]1CCc2c(F)ccc(-c3ccco3)c2C1	–	97%	106% and 98%	84%	60%	response, % of control [13]: 61%; response, % of control [8]: 79%
O=C1CC2(CCCC2)CC(=O)N1CCCCN1CCN(c2ncccn2)CC1	–	75%	84%	73%	43%	response, % of control [14]: 64%
CCCN(CCCCN1C(=O)CC2(CCCC2)CC1=O)[C@H]1CCc2c(F)ccc(O)c2C1	18.2 nM	91%	–	–	–	response, % of control [11]: 95%; response, % of control [12]: 82%; response, % of control [15]: 68%
CCCN(CCCCN1C(=O)CC2(CCCC2)CC1=O)[C@@H]1CCc2c(F)ccc(C(C)=O)c2C1	< 0.3 nM	59%	–	–	61%	response, % of control [6]: 55%; response, % of control [11]: 50%; response, % of control [12]: 48%
CCCN(CCC)[C@H]1CCc2cccc(O)c2C1	–	61%	74%	62%	43%	response, % of control [16]: 47%
CCCN(CCC)[C@H]1CCc2c(F)ccc(-c3ccco3)c2C1	–	98%	100%	98%	56%	–
CCCN(CCC)[C@H]1CCc2c(F)ccc(OS(=O)(=O)C(F)(F)F)c2C1	490 nM	–	–	–	–	–
CCCN(CCC)[C@@H]1CCc2c(F)cccc2C1	136 nM	–	–	–	–	–
